# Source: ChEMBL document CHEMBL4706770, “SD-91 as A Potent and Selective STAT3 Degrader Capable of Achieving Complete and Long-Lasting Tumor Regression” (ACS Med Chem Lett, 2021)
# Activity calls are given as the source filed them. The calls are words filed in the database; no cut-off is given here.
# What was measured:
# [1] = target: T1, Protein cereblon/Signal transducer and activator of transcription 5A (Homo sapiens) (UniProt P42229+Q96SW2); test: Protac activity at CRBN/STAT5 in human SU-DHL-1 cells […] at 0.25 to 100 uM incubated for 4 hrs by Western blot analysis; type: cell-based; conditions: dose lower 0.25 µM
# T1 sequence (P42229 whole entry, looked up): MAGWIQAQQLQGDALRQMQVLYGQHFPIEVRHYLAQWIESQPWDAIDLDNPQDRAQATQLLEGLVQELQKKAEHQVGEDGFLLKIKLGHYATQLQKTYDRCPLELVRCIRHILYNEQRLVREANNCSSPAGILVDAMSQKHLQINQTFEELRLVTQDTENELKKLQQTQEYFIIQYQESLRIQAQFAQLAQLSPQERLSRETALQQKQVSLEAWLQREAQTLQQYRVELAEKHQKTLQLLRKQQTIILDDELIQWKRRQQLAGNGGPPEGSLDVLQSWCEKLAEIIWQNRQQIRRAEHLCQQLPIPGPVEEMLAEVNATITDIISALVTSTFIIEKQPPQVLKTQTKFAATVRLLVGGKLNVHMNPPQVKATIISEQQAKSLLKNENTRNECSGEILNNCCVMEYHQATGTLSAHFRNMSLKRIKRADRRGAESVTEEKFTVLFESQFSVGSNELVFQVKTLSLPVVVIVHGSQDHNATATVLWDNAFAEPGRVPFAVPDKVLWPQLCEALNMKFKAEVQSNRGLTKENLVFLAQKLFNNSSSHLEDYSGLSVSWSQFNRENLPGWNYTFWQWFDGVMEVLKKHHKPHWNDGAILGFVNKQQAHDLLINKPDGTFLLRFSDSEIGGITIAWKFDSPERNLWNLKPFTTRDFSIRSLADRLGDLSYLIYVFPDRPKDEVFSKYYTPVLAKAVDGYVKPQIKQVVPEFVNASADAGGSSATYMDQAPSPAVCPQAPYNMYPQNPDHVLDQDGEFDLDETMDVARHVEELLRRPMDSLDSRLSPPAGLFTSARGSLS
# T1 sequence (Q96SW2 whole entry, looked up): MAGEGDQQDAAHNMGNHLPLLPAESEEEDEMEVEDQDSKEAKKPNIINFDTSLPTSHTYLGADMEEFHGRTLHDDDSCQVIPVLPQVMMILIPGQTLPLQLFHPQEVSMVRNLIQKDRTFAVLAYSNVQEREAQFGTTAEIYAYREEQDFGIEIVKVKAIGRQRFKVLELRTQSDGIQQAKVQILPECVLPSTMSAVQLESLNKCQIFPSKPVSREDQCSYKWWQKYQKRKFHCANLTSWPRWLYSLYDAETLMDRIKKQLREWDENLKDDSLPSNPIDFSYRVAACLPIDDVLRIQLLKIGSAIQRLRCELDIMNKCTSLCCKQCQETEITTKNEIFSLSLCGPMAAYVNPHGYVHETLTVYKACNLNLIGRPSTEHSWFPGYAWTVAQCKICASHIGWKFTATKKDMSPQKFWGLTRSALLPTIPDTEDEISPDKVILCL
# [2] = target: T1, Protein cereblon/Signal transducer and activator of transcription 5A (Homo sapiens); test: Protac activity at CRBN/STAT5 in human SUP-M2 cells assessed as STAT5 degradation at 0.25 to 100 uM incubated for 4 hrs by Western blot analysis; type: cell-based; conditions: SUPM2, dose 0.25-100 µM
# [3] = Stability of compound in buffer pH 8 assessed as conversion to (2-(((5S,8S,10aR)-8-(((S)-5-amino-1-(benzhydrylamino)-1,5-dioxopentan-2-yl)carbamoyl)-3-(8-(2-(2,6-dioxopiperidin-3-yl)-1-oxoisoindolin-4-yl)oct-7-ynoyl)-6-oxodecahydropyrrolo[1,2-a][1,5]diazocin-5-yl)carbamoyl)-1H-indole-5-carbonyl)phosphonic acid by measuring half life by LC/MS/MS analysis; type: physicochemical
# Summary of the method: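 SD-36 incubated in pH 8 buffer at room temperature; percentages of parent and hydrolysis products followed over time; half-life of conversion derived from the time course.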
# [4] = target: Protein cereblon/Signal transducer and activator of transcription 6 (Homo sapiens) (UniProt P42226+Q96SW2); test: In vivo protac activity at CRBN/STAT6 degradation in SCID mouse xenografted with human MOLM16 cells assessed as reduction in STAT6 in tumor tissue at 50 mg/kg, iv measured after 24 hrs by immunoblotting analysis; type: functional, organism-based
# Protein cereblon/Signal transducer and activator of transcription 6 (Homo sapiens), sequence (P42226 2-847 limits assumed): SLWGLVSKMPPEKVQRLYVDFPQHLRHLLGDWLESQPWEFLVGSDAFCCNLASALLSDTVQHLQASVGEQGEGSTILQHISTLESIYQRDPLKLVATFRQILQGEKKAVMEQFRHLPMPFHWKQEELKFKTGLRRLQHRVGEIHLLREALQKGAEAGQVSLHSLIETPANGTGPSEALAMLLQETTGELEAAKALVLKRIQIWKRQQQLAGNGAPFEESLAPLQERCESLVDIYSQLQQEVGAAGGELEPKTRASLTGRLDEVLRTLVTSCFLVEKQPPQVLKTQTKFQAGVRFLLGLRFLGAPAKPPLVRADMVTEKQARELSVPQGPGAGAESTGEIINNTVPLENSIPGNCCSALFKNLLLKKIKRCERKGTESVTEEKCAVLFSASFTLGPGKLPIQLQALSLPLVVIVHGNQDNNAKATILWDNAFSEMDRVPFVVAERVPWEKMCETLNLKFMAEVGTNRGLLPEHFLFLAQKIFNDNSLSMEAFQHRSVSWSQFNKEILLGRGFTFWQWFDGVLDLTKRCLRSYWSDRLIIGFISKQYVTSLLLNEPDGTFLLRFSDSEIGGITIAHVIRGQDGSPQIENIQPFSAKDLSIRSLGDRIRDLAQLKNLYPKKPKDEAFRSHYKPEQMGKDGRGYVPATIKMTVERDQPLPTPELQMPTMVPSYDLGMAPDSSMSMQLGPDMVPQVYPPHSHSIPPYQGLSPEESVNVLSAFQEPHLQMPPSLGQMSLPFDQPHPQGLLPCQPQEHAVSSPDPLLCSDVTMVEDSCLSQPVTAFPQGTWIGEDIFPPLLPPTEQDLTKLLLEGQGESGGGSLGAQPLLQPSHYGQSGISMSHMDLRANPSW
# Protein cereblon/Signal transducer and activator of transcription 6 (Homo sapiens), sequence (Q96SW2 whole entry partner): as the sequence (Q96SW2 whole entry, looked up) above
# Summary of the method: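 SCID mice bearing MOLM-16 tumors given a single iv dose of 50 mg/kg or dosing vehicle. Tumor lysates immunoblotted for STAT3, STAT1 and STAT6 at time points from 1 h to at least 24 h.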
# [5] = target: Protein cereblon/Signal transducer and activator of transcription 4 (Homo sapiens) (UniProt Q96SW2+Q14765); test: Protac activity at CRBN/STAT4 in human SUP-M2 cells assessed as STAT4 degradation at 0.25 to 100 uM incubated for 4 hrs by Western blot analysis; type: cell-based; conditions: SUPM2, dose 0.25-100 µM
# Protein cereblon/Signal transducer and activator of transcription 4 (Homo sapiens), sequence (Q14765 whole entry, looked up): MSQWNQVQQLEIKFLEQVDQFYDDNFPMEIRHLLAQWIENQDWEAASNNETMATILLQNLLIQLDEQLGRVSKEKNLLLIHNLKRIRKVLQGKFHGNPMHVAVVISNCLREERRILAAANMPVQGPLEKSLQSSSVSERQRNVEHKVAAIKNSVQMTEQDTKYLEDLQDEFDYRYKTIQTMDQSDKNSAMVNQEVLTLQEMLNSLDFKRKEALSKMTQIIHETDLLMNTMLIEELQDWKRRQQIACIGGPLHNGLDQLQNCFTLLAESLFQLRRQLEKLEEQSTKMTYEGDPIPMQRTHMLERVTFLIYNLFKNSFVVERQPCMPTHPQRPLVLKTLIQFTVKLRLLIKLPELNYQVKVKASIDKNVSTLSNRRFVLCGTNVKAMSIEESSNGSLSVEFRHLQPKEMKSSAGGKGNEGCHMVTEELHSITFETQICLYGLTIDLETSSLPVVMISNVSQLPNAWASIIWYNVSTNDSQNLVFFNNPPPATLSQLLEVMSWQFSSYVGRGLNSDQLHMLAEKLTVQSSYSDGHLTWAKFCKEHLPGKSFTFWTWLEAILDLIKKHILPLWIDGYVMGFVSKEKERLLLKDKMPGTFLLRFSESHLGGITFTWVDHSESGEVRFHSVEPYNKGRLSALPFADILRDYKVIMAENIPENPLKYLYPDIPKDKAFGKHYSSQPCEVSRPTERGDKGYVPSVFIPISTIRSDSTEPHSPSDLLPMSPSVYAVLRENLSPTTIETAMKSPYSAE
# Protein cereblon/Signal transducer and activator of transcription 4 (Homo sapiens), sequence (Q96SW2 whole entry, looked up): as the sequence (Q96SW2 whole entry, looked up) above
compound,measurement,setting,value
NC(=O)CC[C@H](NC(=O)[C@@H]1CC[C@@H]2CCN(C(=O)CCCCCC#Cc3cccc4c3CN(C3CCC(=O)NC3=O)C4=O)C[C@H](NC(=O)c3cc4cc(C(F)(F)P(=O)(O)O)ccc4[nH]3)C(=O)N21)C(=O)NC(c1ccccc1)c1ccccc1 (stereo not given in full),Activity,[1],inactive
same,Activity,[2],inactive
same,t1/2,[3],22 h
same,Activity,[4],inactive
same,Activity,[5],inactive
